Assay outcomes: PubChem, Broad Institute
Env fusion inh: HIV envelope-mediated fusion inhibition; inhibition, % at 12.3 µM; HeLa-JRFL Env/CEM21 cell fusion, luciferase; 360,000 compounds, 1.1% hits;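 active = mean replicate inhibition score of at least 50 and every replicate individually at or above 50; inconclusive = only one of the two criteria met; inactive = mean below 50 and not all replicates reaching 50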;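 also: 0% = plate neutral controls and 100% = maraviroc near 300 nM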
DENV2 CPE: DENV2-induced cell death inhibition; AID 651640; 350,000 compounds, 1.7% hits; CPE inhibition, % at 9.99 µM; DENV2-infected cells, cytopathic effect rescue, plate reader; in the data active = CPE inhibition above about 20%, passing the limit was not always enough; inconclusive = no clear call, values can overlap the other calls; tested in BHK-21 cells;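 also: 0% = median of neutral control wells and 100% = median of positive control wells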
FN deposit inh: fibronectin deposition inhibition | AH1F fibroblasts, Alexa488-fibronectin deposition fluorescence, overnight | inhibition, % at 12.6 µM | 350,000 compounds, 0.086% hits;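 active = mean inhibition across replicates of 30% or more, regardless of how many single replicates reach that level; inconclusive = mean under 30% yet at least half of replicates reach 30%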;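 also: positive control wells lacked labelled fibronectin entirely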
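Material: AH1F fibroblast monolayer depositing Alexa488-labelled fibronectin into matrix | Input: 10000 AH1F cells/well | Medium: DMEM plus 2% serum, read in PBS | Reagent: Alexa488-fibronectin, 24 nM final in well | Compound dosing: One dose per compound, pinned | Schedule: 1 h adhesion, overnight exposure | Measured by: Fluorescence at 485 nm excitation, 525 nm emission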
PGC1a acetyl inh: PGC1a acetylation modulation, inhibitor mode | U2OS PGC1a acetylation, AlphaScreen anti-acetyl-lysine; with virally co-expressed GCN5 acetyltransferase | inhibition, % at 15.6 µM | 350,000 compounds, 0.17% hits;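 active = every replicate shows inhibition of at least 40%; inconclusive = mean inhibition at least 40% but some replicate below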;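 also: 0% = neutral control wells and 100% = positive control wells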
PglD DTNB: PglD (C. jejuni) enzyme inhibition. purified PglD enzyme, DTNB colorimetric CoA detection. inhibition, % at 12.5 µM. 360,000 compounds, 0.098% hits; in the data active = inhibition above about 16%, passing the limit was not always enough; inconclusive = no clear call, values can overlap the other calls
rRNA inh HTS: inhibits bacterial ribosomal RNA function over humanized ribosomes | AID 720706 | E. coli WT GFP vs humanized-ribosome RFP mutants, fluorescence, 24 h; active compounds read low; DMSO median 0, no signal -100 | 350,000 compounds, 1.6% hits | GFP signal change (wild-type ribosome), % (concentration not given with the values);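 active = significant combined selectivity score with lowered wild-type GFP, culture density cut under 30%, mutant RFP and density less affected; inactive = any of these conditions unmet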
An asterisk follows results filed as active; ? = inconclusive; nt = no result shown; ! = not confirmed by another sample; [ ] = remark or other dose. An excerpt weighted towards active compounds, which were near 3.5% of everything screened.

SMILES | Env fusion inh | DENV2 CPE | FN deposit inh | PGC1a acetyl inh | PglD DTNB | rRNA inh HTS
COC(=O)C1=C(C)N(Cc2ccccc2)C(=S)NC1c1ccc(Br)cc1 (stereo not given) | 13.4 | -0.5 | 7.4 | nt | nt | -18.8
Cc1cccc(CN2CCN(C3CN(Cc4cn(Cc5cccc(Cl)c5)nn4)S(=O)(=O)C3)CC2)c1 (stereo not given) | -1.6 | -3.6 | -4.1 | nt | nt | -35.8*
CCN(CC)S(=O)(=O)c1ccc(N2CCN(c3cccc(OC)c3)CC2)c([N+](=O)[O-])c1 | 43.3 | nt | -3.0 | 4.3 | 9.2 | nt
O=C(CCCc1nc(-c2ccc(Cl)cc2)no1)Nc1cccnc1 | 61.1* | nt | -1.3 | -1.2 | nt | nt
C[C@H]1CN([C@@H](C)CO)S(=O)(=O)c2ccc(-c3cccc(F)c3)cc2O[C@@H]1CN(C)S(=O)(=O)c1ccccc1 | 41.2[16.7 µM] | -10.5 | nt | -5.0 | 0.9 | -1.8
CCCC#Cc1ccc2c(c1)O[C@@H](CN(C)C(=O)C1CCCCC1)[C@@H](C)CN([C@H](C)CO)S2(=O)=O | 22.3[16.7 µM] | nt | nt | -16.6 | nt | -6.7
C=CCn1c(SCc2csc(-c3ccc(Cl)cc3)n2)nnc1-c1ccccc1OC | 56.0* | -4.8 | -3.1 | nt | nt | -51.0
CCOC(=O)N1CCN(CCC(=O)Nc2ccc(F)c(F)c2)CC1 | -0.1 | 0.4 | -13.6 | 3.4 | 1.3 | -6.4
CO[C@H]1CN(C)C(=O)c2cc(NS(C)(=O)=O)ccc2OC[C@@H](C)N(Cc2cccnc2)C[C@@H]1C | nt | nt | -2.0 | 10.9 | nt | 0.8
CCCCC#Cc1ccc(C(=O)NNC(=O)Nc2cc(Cl)cc(Cl)c2)o1 | 8.5 | 2.4 | 7.4 | nt | nt | -40.5*
COc1ccc(Cl)cc1NC(=O)CN(C)S(=O)(=O)c1cccs1 | 5.4 | 4.3 | 3.4 | -8.7 | 1.1 | -32.5*
COc1ccc(CN(C)C[C@@H]2Oc3ccc(NC(=O)CCCCCC(=O)Nc4ccccc4N)cc3CC(=O)N([C@H](C)CO)C[C@@H]2C)cc1 | nt | nt | nt | -2.9 | nt | -1.9
O=C(CN1CCOCC1)N1CCCCN2[C@H](CO)[C@@H](c3ccc(C#Cc4ccccc4F)cc3)[C@H]2C1 | nt | 27.2* | nt | 6.6 | 0.8 | 8.7
CC(C)NC(=O)N[C@H]1CC[C@@H](CCn2cc(-c3ccc(F)cc3)nn2)O[C@H]1CO | 9.6[16.7 µM] | 0.4 | nt | 4.9 | 1.8 | -1.2
O=C(Cc1ccccn1)N[C@H]1C=C[C@H](CC(=O)N2CCCCC2)O[C@H]1CO | 9.1[16.7 µM] | 2.4 | 1.4 | 3.9 | 2.6 | -2.6
C[C@@H]1CCCCO[C@@H](CN(C)S(=O)(=O)c2ccc(F)cc2)[C@H](C)CN([C@@H](C)CO)C(=O)c2cc(NC(=O)c3ccncc3)ccc2O1 | -1.5[16.7 µM] | -3.3 | -10.2 | 5.7 | 2.3 | -6.0
COC(=O)C[C@@H]1CC[C@@H]2[C@@H](COc3ccc(NC(=O)c4cccs4)cc3C(=O)N2C)O1 | 7.8[16.7 µM] | -4.4 | -12.4 | -1.8 | -0.6 | 0.3
C[C@@H]1CN([C@@H](C)CO)C(=O)c2cc(N(C)C)ccc2O[C@H]1CN(C)C(=O)Nc1ccc(F)cc1 | -39.8[16.7 µM] | 35.0* | nt | -3.3 | 3.5 | -0.7
CCN(CCCNC(=O)CC(C(=O)N1CCc2ccccc21)n1ccnc1)c1ccccc1 (stereo not given) | 62.6* | nt | 1.2 | -2.4 | 1.3 | nt
CCn1nnc(NC(=O)c2ccc([N+](=O)[O-])o2)n1 | -5.3 | -6.7 | nt | nt | nt | -23.1*
CN1CCCCN2[C@H](C1)[C@H](c1ccc(-c3ccc(F)cc3)cc1)[C@@H]2CO | nt | ? | -0.4 | 7.3 | -2.0 | 2.5
CCCc1cn(CC[C@H]2CC[C@@H](NC(=O)Nc3ccccc3F)[C@H](CO)O2)nn1 | 9.4[16.7 µM] | 3.8 | -1.0 | -6.4 | 1.6 | -1.5
CO[C@H]1CN(C)C(=O)c2cc(NC(=O)NC3CCCC3)ccc2OC[C@@H](C)N(CC2CC2)C[C@H]1C | nt | 11.0 | -13.6 | -0.3 | nt | 2.5
C[C@@H]1CN([C@H](C)CO)S(=O)(=O)c2ccc(C#CC(C)(C)O)cc2O[C@@H]1CN(C)C(=O)C1CCCCC1 | -119.2[16.7 µM] | 20.4* | nt | -2.2 | 2.0 | 0.4
O=C(c1ccccc1F)N1CC(=O)N2[C@H](CO)[C@@H](c3ccc(-c4ccc(F)cc4)cc3)[C@@H]2C1 | nt | -10.6 | nt | 13.1 | nt | -39.7
SMILES | Env fusion inh | DENV2 CPE | FN deposit inh | PGC1a acetyl inh | PglD DTNB | rRNA inh HTS
O=C(C[C@@H]1C=C[C@H](NC(=O)c2ccc(F)cc2)[C@H](CO)O1)NCCc1ccncc1 | 2.2[16.7 µM] | 15.2 | 10.9 | -3.1 | -0.3 | -5.0
O=C(C[C@H]1C[C@@H]2c3cc(NC(=O)CC4CC4)ccc3O[C@@H]2[C@H](CO)O1)NCc1ccccc1 | -13.1[16.7 µM] | 97.7* | -6.6 | -0.9 | -0.7 | 0.3
CCOC(=O)N1CCN(S(=O)(=O)c2ccc3c(c2)CC(C)N3C(C)=O)CC1 (stereo not given) | 0.8 | 2.8 | -20.5 | nt | -0.6 | -46.2*
Cc1n[nH]c(=O)c2c(NC(=O)CSc3nnc(C4CC4)n3C)oc(C)c12 | 9.3 | 39.1* | 4.0 | nt | nt | -1.7
C[C@H]1CCCCO[C@H](CN(C)Cc2ccc(Cl)c(Cl)c2)[C@@H](C)CN([C@@H](C)CO)C(=O)c2cc(NC(=O)NC3CCCCC3)ccc2O1 | 14.2[16.7 µM] | 10.7 | nt | nt | -2.0 | -2.5
CCC/C(C#CCCN1C(=O)c2ccccc2C1=O)=C1/c2ccccc2C(=O)N1c1ccccc1 | -32.6 | 78.7* | -13.0 | -11.3 | -0.6 | -4.1
C[C@H]1CN([C@@H](C)CO)C(=O)CCCn2cc(nn2)CO[C@@H]1CN(C)C(=O)Nc1ccc(F)cc1 | 14.1 | 44.2*! | 3.3 | -5.8 | 2.1 | 2.7
Cc1ccccc1-n1cc(-c2ccc(Br)cc2)nc1SCC(N)=O | 8.5 | -4.5 | 0.4 | -21.8 | 4.0 | -41.3*
O=C(C[C@H]1CC[C@@H]2[C@H](COC[C@H](O)CN2Cc2ccc(F)cc2)O1)NCc1ccccc1Cl | nt | 9.2 | -1.6 | 2.3 | -0.5 | 1.4
Cc1noc(C)c1S(=O)(=O)Nc1ccc2c(c1)C(=O)N([C@H](C)CO)C[C@@H](C)[C@@H](CN(C)C(=O)NC1CCCCC1)OCCCC[C@H](C)O2 | -17.9[16.7 µM] | -1.4 | nt | nt | 1.0 | -1.6
Cc1noc(C)c1NC(=O)Nc1cccc2c1O[C@H](CN(C)Cc1ccc(Oc3ccccc3)cc1)[C@H](C)CN([C@@H](C)CO)C2=O | 0.1[16.7 µM] | 1.6 | 14.5 | 99.9* | 1.1 | -3.9
CN1c2ccc(C3=CCCCC3)cc2[C@H]2[C@H](CCN2C(=O)C2CC2)[C@@H]1CO | 97.8*[16.7 µM] | 45.5* | nt | 38.5 | nt | nt
CO[C@@H](CN(C)S(=O)(=O)c1ccc(Cl)cc1)[C@@H](C)CN([C@@H](C)CO)S(=O)(=O)c1cccc(Cl)c1 | 43.4[16.7 µM] | 16.9 | 13.5 | -28.9 | -0.7 | -3.6
Cc1noc(C)c1NC(=O)Nc1ccc2c(c1)C(=O)N([C@@H](C)CO)C[C@@H](C)[C@H](CN(C)Cc1ccccc1)O2 | -20.5[16.7 µM] | 9.4 | nt | nt | 0.7 | 1.1
C=CCNc1nc2c(c(=O)n(C)c(=O)n2C)n1CCCCCC | 92.1* | nt | nt | nt | 1.4 | nt
O=C(C[C@@H]1C[C@H]2c3cc(NC(=O)C4CCOCC4)ccc3O[C@H]2[C@@H](CO)O1)NCC1CC1 | -7.7[16.7 µM] | 5.6 | -15.9 | 6.5 | -1.2 | 1.5
Cc1ccc(-c2ccc3c(c2)O[C@@H](CN(C)Cc2ccccc2)[C@H](C)CN([C@@H](C)CO)S3(=O)=O)cc1 | 23.9[16.7 µM] | -2.8 | -1.9 | 8.2 | -2.0 | -2.3
